What was measured:
[1] = Single-dose plasma pharmacokinetics of oral ixazomib; type: in vivo, human; details: for Total AUC0-last, geometric mean (% CV): single 3 mg oral dose
In short: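 Groups were CrCl ≥90 or <30 ml/min (Cockcroft–Gault) or on haemodialysis. Each patient took a single oral 3 mg dose fasted with about 240 ml water. Plasma was sampled pre-dose to 336 h and assayed by LC-MS/MS (0·5–500 ng/ml). Cmax and AUC0-last came from non-compartmental analysis. Group ratios of geometric means (90% CI) came from ANOVA on log-transformed parameters, with normal function as reference.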

CYP1A2 = details: supra-therapeutic concentrations; ref unpublished observations; cited from earlier work
[2] = CrCl 30-89 ml/min; ref Gupta et al, 2015b; cited from earlier work
CYP3A = details: supra-therapeutic concentrations; ref unpublished observations; cited from earlier work
[3] = Stability of ixazomib in dialysate fluid; type: physicochemical; details: dialysate fluid used in haemodialysis
[4] = Haemodialysis clearance, pre- and post-dialyser plasma samples in ESRD patients; type: in vivo, human
[5] = ref Gupta et al, 2013; cited from earlier work
[6] = system: relapsed and/or refractory multiple myeloma; test: Myeloma disease response; type: in vivo, human
In short: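 Part B dosing was oral ixazomib 4, 3 or 2·3 mg on days 1, 8 and 15 of 28-d cycles. Some patients also received dexamethasone 40 mg (20 mg if >75 years) on days 1, 8, 15 and 22 at investigator discretion. Investigators assessed response by IMWG uniform criteria across all cycles, with one bone marrow assessment to document CR. DOR ran from first CR/VGPR/PR to first progression.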

[7] = Safety and tolerability: adverse events; type: in vivo, human; details: for On-study deaths: first dose to 30 d after last dose
In short: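 The safety population was all patients given ≥1 dose: a single 3 mg dose in Part A, then optional Part B dosing at 4, 3 or 2·3 mg on days 1, 8 and 15 of 28-d cycles, with or without dexamethasone. AEs, including SAEs, were recorded throughout treatment up to 30 d after the last dose and graded by NCI CTCAE v4.03.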

[8] = severe RI/ESRD patients versus patients with normal renal function

CC(C)C[C@H](NC(=O)CNC(=O)c1cc(Cl)ccc1Cl)B(O)O [ixazomib]
Total systemic exposure, higher versus normal renal function [1, 8]: 39% | Unbound systemic exposure, higher versus normal renal function [1, 8]: 38% | Total AUC0-last, geometric mean (% CV) ([1]; ESRD (n = 6)): 783 (35) h·ng/ml | Total AUC0-last, geometric mean (% CV) ([1]; normal renal function (n = 15)): 575 (38) ^c h·ng/ml | Total AUC0-last, geometric mean (% CV) ([1]; severe RI (n = 10)): 813 (51) ^d h·ng/ml | Contribution to in vitro metabolism of ixazomib (CYP1A2): primary contributors | Ixazomib clearance in patients with mild or moderate RI [2]: not altered | Contribution to in vitro metabolism of ixazomib (CYP3A): primary contributors | Stability in dialysate [3]: instability | Haemodialysis clearance as share of overall systemic clearance ([4]; ESRD patients requiring haemodialysis): less than 10% | Ixazomib concentrations in pre- versus post-dialyser samples ([4]; ESRD patients, 4-h haemodialysis session about 24-28 h after dose): similar | clearance ([4]; human, plasma, oral, 3 mg): < 2 mL/min | PK interaction between ixazomib and dexamethasone [5]: no PK interaction | Patients with a response ([6]; normal renal function or ESRD groups (3 and 4 response-evaluable)): no patients | Patients with a PR ([6]; severe RI, 11 response-evaluable): five | Any TEAE ([7]; ESRD (N = 7)): 6 (86) n (%) | Any TEAE, Grade ≥3 ([7]; ESRD (N = 7)): 4 (57) n (%) | Drug-related SAE ([7]; ESRD (N = 7)): 0 n (%) | SAE ([7]; ESRD (N = 7)): 3 (43) n (%) | Study drug-related TEAE ([7]; ESRD (N = 7)): 4 (57) n (%) | Study drug-related TEAE, Grade ≥3 ([7]; ESRD (N = 7)): 1 (14) n (%) | TEAE resulting in ixazomib discontinuation ([7]; ESRD (N = 7)): 0 n (%) | TEAE resulting in ixazomib dose reduction ([7]; ESRD (N = 7)): 0 n (%) | TEAE: Anaemia ([7]; ESRD (N = 7)): 2 (29) n (%) | TEAE: Arthralgia ([7]; ESRD (N = 7)): 1 (14) n (%) | TEAE: Constipation ([7]; ESRD (N = 7)): 1 (14) n (%) | TEAE: Diarrhoea ([7]; ESRD (N = 7)): 1 (14) n (%) | TEAE: Dizziness ([7]; ESRD (N = 7)): 1 (14) n (%) | TEAE: Dyspnoea ([7]; ESRD (N = 7)): 1 (14) n (%) | TEAE: Fatigue ([7]; ESRD (N = 7)): 1 (14) n (%) | TEAE: Hypotension ([7]; ESRD (N = 7)): 1 (14) n (%) | TEAE: Nausea ([7]; ESRD (N = 7)): 2 (29) n (%) | TEAE: Peripheral oedema ([7]; ESRD (N = 7)): 0 n (%) | TEAE: URT infection ([7]; ESRD (N = 7)): 1 (14) n (%) | TEAE: Vomiting ([7]; ESRD (N = 7)): 2 (29) n (%) | On-study deaths ([7]; ESRD (N = 7)): 1 (14) n (%) | Dose reductions for ixazomib or dexamethasone ([7]; ESRD group): no dose reductions | Incidence of AE anaemia ([7]; ESRD group): 29% | Incidence of grade ≥3 AEs ([7]; ESRD group): 57% | Incidence of serious AEs ([7]; ESRD group): 43% | On-study deaths, number ([7]; ESRD group): 1 | Investigator-attributed drug-related anaemia ([7]; ESRD patients): 0% | Incidence of TEAE anaemia ([7]; all 41 patients): 22% | Incidence of TEAE diarrhoea ([7]; all 41 patients): 39% | Incidence of TEAE fatigue ([7]; all 41 patients): 29% | Incidence of TEAE nausea ([7]; all 41 patients): 34% | Incidence of TEAE vomiting ([7]; all 41 patients): 32% | Incidence of grade ≥3 TEAE anaemia ([7]; all 41 patients): 15% | Incidence of grade ≥3 TEAE decreased platelet count ([7]; all 41 patients): 7% | Incidence of grade ≥3 TEAE hypotension ([7]; all 41 patients): 7% | Patients with a TEAE of any grade ([7]; all 41 patients): 95% | Patients who developed peripheral neuropathy ([7]; all 41 patients (six patients)): 15% | Incidence of study drug-related TEAE diarrhoea ([7]; all patients): 29% | Incidence of study drug-related TEAE nausea ([7]; all patients): 29% | On-study deaths, number ([7]; all patients): three | Patients with at least 1 TEAE ([7]; four patients with solid tumours (three patients)): 75% | Any TEAE ([7]; normal renal function (N = 20)): 19 (95) n (%) | Any TEAE, Grade ≥3 ([7]; normal renal function (N = 20)): 9 (45) n (%) | Drug-related SAE ([7]; normal renal function (N = 20)): 3 (15) n (%) | SAE ([7]; normal renal function (N = 20)): 3 (15) n (%) | Study drug-related TEAE ([7]; normal renal function (N = 20)): 16 (80) n (%) | Study drug-related TEAE, Grade ≥3 ([7]; normal renal function (N = 20)): 7 (35) n (%) | TEAE resulting in ixazomib discontinuation ([7]; normal renal function (N = 20)): 2 (10) n (%) | TEAE resulting in ixazomib dose reduction ([7]; normal renal function (N = 20)): 4 (20) n (%) | TEAE: Anaemia ([7]; normal renal function (N = 20)): 1 (5) n (%) | TEAE: Arthralgia ([7]; normal renal function (N = 20)): 3 (15) n (%) | TEAE: Constipation ([7]; normal renal function (N = 20)): 5 (25) n (%) | TEAE: Diarrhoea ([7]; normal renal function (N = 20)): 9 (45) n (%) | TEAE: Dizziness ([7]; normal renal function (N = 20)): 1 (5) n (%) | TEAE: Dyspnoea ([7]; normal renal function (N = 20)): 2 (10) n (%) | TEAE: Fatigue ([7]; normal renal function (N = 20)): 5 (25) n (%) | TEAE: Hypotension ([7]; normal renal function (N = 20)): 1 (5) n (%) | TEAE: Nausea ([7]; normal renal function (N = 20)): 7 (35) n (%) | TEAE: Peripheral oedema ([7]; normal renal function (N = 20)): 2 (10) n (%) | TEAE: URT infection ([7]; normal renal function (N = 20)): 5 (25) n (%) | TEAE: Vomiting ([7]; normal renal function (N = 20)): 6 (30) n (%) | On-study deaths ([7]; normal renal function (N = 20)): 0 n (%) | AEs leading to ixazomib discontinuations ([7]; normal renal function group): 10% | AEs leading to ixazomib dose reductions ([7]; normal renal function group): 20% | Incidence of AE anaemia ([7]; normal renal function group): 5% | Incidence of grade ≥3 AEs ([7]; normal renal function group): 45% | Incidence of serious AEs ([7]; normal renal function group): 15% | Investigator-attributed drug-related anaemia ([7]; normal renal function group): 5% | Any TEAE ([7]; severe RI (N = 14)): 14 (100) n (%) | Any TEAE, Grade ≥3 ([7]; severe RI (N = 14)): 11 (79) n (%) | Drug-related SAE ([7]; severe RI (N = 14)): 2 (14) n (%) | SAE ([7]; severe RI (N = 14)): 6 (43) n (%) | Study drug-related TEAE ([7]; severe RI (N = 14)): 12 (86) n (%) | Study drug-related TEAE, Grade ≥3 ([7]; severe RI (N = 14)): 7 (50) n (%) | TEAE resulting in ixazomib discontinuation ([7]; severe RI (N = 14)): 4 (29) n (%) | TEAE resulting in ixazomib dose reduction ([7]; severe RI (N = 14)): 4 (29) n (%) | TEAE: Anaemia ([7]; severe RI (N = 14)): 6 (43) n (%) | TEAE: Arthralgia ([7]; severe RI (N = 14)): 2 (14) n (%) | TEAE: Constipation ([7]; severe RI (N = 14)): 3 (21) n (%) | TEAE: Diarrhoea ([7]; severe RI (N = 14)): 6 (43) n (%) | TEAE: Dizziness ([7]; severe RI (N = 14)): 4 (29) n (%) | TEAE: Dyspnoea ([7]; severe RI (N = 14)): 3 (21) n (%) | TEAE: Fatigue ([7]; severe RI (N = 14)): 6 (43) n (%) | TEAE: Hypotension ([7]; severe RI (N = 14)): 3 (21) n (%) | TEAE: Nausea ([7]; severe RI (N = 14)): 5 (36) n (%) | TEAE: Peripheral oedema ([7]; severe RI (N = 14)): 4 (29) n (%) | TEAE: URT infection ([7]; severe RI (N = 14)): 1 (7) n (%) | TEAE: Vomiting ([7]; severe RI (N = 14)): 5 (36) n (%) | On-study deaths ([7]; severe RI (N = 14)): 2 (14) n (%) | AEs leading to ixazomib discontinuations ([7]; severe RI group): 29% | AEs leading to ixazomib dose reductions ([7]; severe RI group): 29% | Incidence of AE anaemia ([7]; severe RI group): 43% | Incidence of grade ≥3 AEs ([7]; severe RI group): 79% | Incidence of serious AEs ([7]; severe RI group): 43% | Investigator-attributed drug-related anaemia ([7]; severe RI group): 29% | On-study deaths, number ([7]; severe RI group): 2 | Any TEAE ([7]; total (N = 41)): 39 (95) n (%) | Any TEAE, Grade ≥3 ([7]; total (N = 41)): 24 (59) n (%) | Drug-related SAE ([7]; total (N = 41)): 5 (12) n (%) | SAE ([7]; total (N = 41)): 12 (29) n (%) | Study drug-related TEAE ([7]; total (N = 41)): 32 (78) n (%) | Study drug-related TEAE, Grade ≥3 ([7]; total (N = 41)): 15 (37) n (%) | TEAE resulting in ixazomib discontinuation ([7]; total (N = 41)): 6 (15) n (%) | TEAE resulting in ixazomib dose reduction ([7]; total (N = 41)): 8 (20) n (%) | TEAE: Anaemia ([7]; total (N = 41)): 9 (22) n (%) | TEAE: Arthralgia ([7]; total (N = 41)): 6 (15) n (%) | TEAE: Constipation ([7]; total (N = 41)): 9 (22) n (%) | TEAE: Diarrhoea ([7]; total (N = 41)): 16 (39) n (%) | TEAE: Dizziness ([7]; total (N = 41)): 6 (15) n (%) | TEAE: Dyspnoea ([7]; total (N = 41)): 6 (15) n (%) | TEAE: Fatigue ([7]; total (N = 41)): 12 (29) n (%) | TEAE: Hypotension ([7]; total (N = 41)): 5 (12) n (%) | TEAE: Nausea ([7]; total (N = 41)): 14 (34) n (%) | TEAE: Peripheral oedema ([7]; total (N = 41)): 6 (15) n (%) | TEAE: URT infection ([7]; total (N = 41)): 7 (17) n (%) | TEAE: Vomiting ([7]; total (N = 41)): 13 (32) n (%) | On-study deaths ([7]; total (N = 41)): 3 (7) n (%)

From paper PMC5084759 (British Journal of Haematology, 2016)
